Test results reported in ChEMBL document CHEMBL2401652 (J Med Chem, 2013).
pIC50: −log10 of the molar value. Each block holds one compound with its values, some of them ahead of it. Activity calls are given as the source filed them. The rule behind the calls is not given here.

Experiments:
[1] = Cytotoxicity against african green monkey Vero cells assessed as cell viability at 60 uM after 24 hrs by MTT assay relative to control; type: cell-based; conditions: chlorocebus sabaeus, read-out: Activity
Outline: (§1)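 Vero and HEK-293T normal cells (1 × 10^4 per well) exposed 24 h to 0, 15, 30, 45, 60 μM at 37 °C, 5% CO2, triplicate; MTT added 3 h; viability relative to vehicle control (0.15% ethanol).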

[2] = Cytotoxicity against human HEK293T cells assessed as cell viability at 60 uM after 24 hrs by MTT assay relative to control; type: cell-based, HEK-293T; conditions: read-out: Activity; outline: as §1
NCI-H23 = assay: Cytotoxicity against human NCI-H23 cells assessed as growth inhibition after 48 hrs by MTT assay; conditions: NCI-H23, 48 h
PANC-1 [3] = assay: Induction of apoptosis in human PANC1 cells assessed as procaspase-8 cleavage at 50 uM after 24 hrs by Western blot analysis; type: functional, cell-based
Outline: (§2)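 Cells (1.5 × 10^6) treated 24 h at 25 or 50 μM; 50 μg protein per lane on 10% SDS-PAGE, nitrocellulose, 2% TBS-BSA block, primary antibody overnight at 4 °C, HRP secondary, ECL detection; β-actin loading control; untreated controls in parallel.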

MIA PaCa-2 = assay: Cytotoxicity against human MIAPaCa2 cells assessed as growth inhibition after 48 hrs by MTT assay; conditions: MIA PaCa-2, 48 h
[4] = Cytotoxicity against human LN229 cells assessed as growth inhibition after 48 hrs by MTT assay; conditions: LN-229, 48 h
PANC-1 [5] = assay: Downregulation of total Bid expression in human PANC1 cells at 50 uM after 24 hrs by Western blot analysis; type: functional, cell-based; outline: as §2
T98G [6] = assay: Induction of apoptosis in human T98G cells assessed as PARP cleavage at 50 uM after 24 hrs by Western blot analysis; type: functional, cell-based
Outline: (§3)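 Cells (1.5 × 10^6) exposed 24 h to compound (25 or 50 μM). 50 μg protein per lane resolved on 10% SDS-PAGE and transferred to nitrocellulose. Membrane blocked in 2% TBS-BSA, then probed with primary antibody overnight at 4 °C and HRP secondary. Detection by ECL, with β-actin as loading control. Untreated control run in parallel.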

PANC-1 [7] = assay: Induction of mitochondrial transmembrane depolarization in human PANC1 cells at 30 uM after 24 hrs by JC1 staining-based flow cytometric analysis (reference value: 2.7%); type: functional
PANC-1 [8] = assay: Cytotoxicity against human PANC1 cells assessed as growth inhibition after 48 hrs by MTT assay; conditions: PANC-1, 48 h
[9] = Cytotoxicity against human U373MG cells assessed as growth inhibition after 48 hrs by MTT assay; conditions: U373 MG
PANC-1 [10] = assay: Downregulation of Bcl-xL expression in human PANC1 cells at 50 uM after 24 hrs by Western blot analysis; type: functional, cell-based; outline: as §2
T98G [11] = assay: Induction of apoptosis in human T98G cells assessed as procaspase-7 cleavage at 50 uM after 24 hrs by Western blot analysis; type: functional, cell-based; outline: as §3
T98G [12] = assay: Cytotoxicity against human T98G cells assessed as growth inhibition after 48 hrs by MTT assay
T98G [13] = assay: Cytotoxicity against human T98G cells assessed as growth inhibition at 50 uM by MTT assay; type: functional, cell-based; conditions: TDE = time-dependent effect
[14] = Binding affinity to DNA (unknown origin) at 100 uM after 2 hrs by UV-Vis absorption spectroscopic analysis
Outline: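 DNA (100 μg/mL; stock 1.0 mg/mL in 50 mM Tris-HCl pH 7.5, 50 mM NaCl) with ligand fixed at 100 μM; incubated at 37 °C, then diluted six-fold; absorbance scanned 220–350 nm at 25 °C, 1 cm quartz cell; 260 nm band monitored.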

[15] = Cytotoxicity against human U87MG cells assessed as growth inhibition after 48 hrs by MTT assay; conditions: U-87 MG
T98G [16] = assay: Downregulation of total Bid expression in human T98G cells at 50 uM after 24 hrs by Western blot analysis; type: functional, cell-based; outline: as §2
PANC-1 [17] = assay: Induction of apoptosis in human PANC1 cells at 30 uM after 24 hrs by dUTP-FITC staining-based TUNEL assay (reference value: 0.17%); type: functional
T98G [18] = assay: Induction of mitochondrial transmembrane depolarization in human T98G cells at 30 uM after 24 hrs by JC1 staining-based flow cytometric analysis (reference value: 10.26%); type: functional
T98G [19] = assay: Induction of apoptosis in human T98G cells assessed as induction of DNA damage at 20 uM after 24 hrs by comet assay relative to untreated control; type: functional
Outline: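 T98G cells (1 × 10^5) treated 24 h with 0 or 20 μM. About 20000 cells embedded in 0.5% low-melting agarose and lysed overnight at 4 °C at pH 10. Alkaline electrophoresis (pH 13) for 30 min at 300 mA at 4 °C, then ethidium bromide staining. Tail length (nucleus centre to tail tip) from ≥20 comets, reported as mean ± SD.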

T98G [20] = assay: Induction of apoptosis in human T98G cells assessed as procaspase-9 cleavage at 50 uM after 24 hrs by Western blot analysis; type: functional, cell-based; outline: as §3
REH = assay: Cytotoxicity against human REH cells assessed as growth inhibition after 48 hrs by MTT assay
PANC-1 [21] = assay: Induction of apoptosis in human PANC1 cells assessed as PARP cleavage at 50 uM after 24 hrs by Western blot analysis; type: functional, cell-based; outline: as §2
A549 [22] = assay: Cytotoxicity against human A549 cells assessed as growth inhibition after 48 hrs by MTT assay; conditions: A549, 48 h
PANC-1 [23] = assay: Induction of apoptosis in human PANC1 cells assessed as procaspase-7 cleavage at 50 uM after 24 hrs by Western blot analysis; type: functional, cell-based; outline: as §2
HCT-116 [24] = assay: Cytotoxicity against human HCT116 cells assessed as growth inhibition after 48 hrs by MTT assay; conditions: HCT-116, 48 h
[25] = Cytotoxicity against human A172 cells assessed as growth inhibition after 48 hrs by MTT assay; conditions: A 172, 48 h
HeLa = assay: Cytotoxicity against human HeLa cells assessed as growth inhibition after 48 hrs by MTT assay
PANC-1 [26] = assay: Induction of apoptosis in human PANC1 cells assessed as procaspase-9 cleavage at 50 uM after 24 hrs by Western blot analysis; type: functional, cell-based; outline: as §3
K562 [27] = assay: Cytotoxicity against human K562 cells assessed as growth inhibition after 48 hrs by MTT assay; conditions: K562, 48 h
MOLT-3 = assay: Cytotoxicity against human MOLT3 cells assessed as growth inhibition after 48 hrs by MTT assay; conditions: MOLT-3, 48 h
MOLT-4 = assay: Cytotoxicity against human MOLT4 cells assessed as growth inhibition after 48 hrs by MTT assay; conditions: MOLT-4, 48 h
PANC-1 [28] = assay: Induction of apoptosis in human PANC1 cells at 30 uM after 24 hrs by 7-AAD-based FACS flow cytometric analysis (reference value: 5.18%); type: functional
[29] = Cytotoxicity against human Panc 10.05 cells assessed as growth inhibition after 48 hrs by MTT assay; conditions: Panc1005, 48 h
T98G [30] = assay: Downregulation of Bcl-xL expression in human T98G cells at 50 uM after 24 hrs by Western blot analysis; type: functional, cell-based; outline: as §2
T98G [31] = assay: Induction of apoptosis in human T98G cells at 30 uM after 24 hrs by 7-AAD-based FACS flow cytometric analysis (reference value: 5.3%); type: functional
ASPC1 = assay: Cytotoxicity against human AsPC1 cells assessed as growth inhibition after 48 hrs by MTT assay; conditions: ASPC1, 48 h
[32] = Cytotoxicity against human CEMC-7 cells assessed as growth inhibition after 48 hrs by MTT assay; conditions: CEMC-7, 48 h
SW480 = assay: Cytotoxicity against human SW480 cells assessed as growth inhibition after 48 hrs by MTT assay; conditions: SW480, 48 h
T98G [33] = assay: Induction of apoptosis in human T98G cells assessed as procaspase-8 cleavage at 50 uM after 24 hrs by Western blot analysis; type: functional, cell-based; outline: as §3
T98G [34] = assay: Induction of apoptosis in human T98G cells at 30 uM after 24 hrs by dUTP-FITC staining-based TUNEL assay (reference value: 1.88%); type: functional
A549 [35] = assay: Cytotoxicity against human A549 cells assessed as growth inhibition after 24 hrs by MTT assay; type: functional, cell-based
Outline: (§4)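 Log-phase cells (1 × 10^4 per well) treated 24 h with 0–30 μM at 37 °C, 5% CO2, in triplicate; MTT added for final 3 h; vehicle 0.15% ethanol; IC50 from three separate days, mean ± SE.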

K562 [36] = assay: Cytotoxicity against human K562 cells assessed as growth inhibition after 24 hrs by MTT assay; type: functional, cell-based; outline: as §4
T98G [37] = assay: Cytotoxicity against human T98G cells assessed as growth inhibition after 24 hrs by MTT assay; type: functional, cell-based; outline: as §4
HCT-116 [38] = assay: Cytotoxicity against human HCT116 cells assessed as growth inhibition after 24 hrs by MTT assay; type: functional, cell-based; outline: as §4
PANC-1 [39] = assay: Cytotoxicity against human PANC1 cells assessed as growth inhibition after 24 hrs by MTT assay; type: functional, cell-based; outline: as §4

Compound: CC(C)=CCCC1(C)C=Cc2c(c(C)cc3c2[nH]c2cc(O)ccc23)O1 (stereo unspecified) [MAHANINE]
viability at 24 h, 60 µM [1]: > 85%
viability at 24 h, 60 µM [2]: > 65%

Activity [14]: Active
Compound: CC(C)=CCC[C@]1(C)C=Cc2c(c(C)cc3c2[nH]c2ccccc23)O1
pIC50 (NCI-H23): 4.60
Activity (PANC-1 [3]): Active
pIC50 (MIA PaCa-2): 4.60
pIC50 [4]: 4.60
Activity (PANC-1 [5]): Active
Activity (T98G [6]): Active
Activity (PANC-1 [7]): 15.3%
pIC50 (PANC-1 [8]): 4.60
pIC50 [9]: 4.60
Activity (PANC-1 [10]): Active
Activity (T98G [11]): Active
pIC50 (T98G [12]): 4.60
growth inhibition (GI) (T98G [13]): tde
pIC50 [15]: 4.60
Activity (T98G [16]): Active
Activity (PANC-1 [17]): 1.13%
Activity (T98G [18]): 16.72%
Activity (T98G [19]): inactive
Activity (T98G [20]): Active
pIC50 (REH): 4.60
Activity (PANC-1 [21]): Active
pIC50 (A549 [22]): 4.60
Activity (PANC-1 [23]): Active
pIC50 (HCT-116 [24]): 4.60
pIC50 [25]: 4.60
pIC50 (HeLa): 4.60
Activity (PANC-1 [26]): Active
pIC50 (K562 [27]): 4.60
pIC50 (MOLT-3): 4.60
pIC50 (MOLT-4): 4.60
Activity (PANC-1 [28]): 17.06%
pIC50 [29]: 4.60
Activity (T98G [30]): Active
Activity (T98G [31]): 10.13%
pIC50 (ASPC1): 4.60
pIC50 [32]: 4.60
pIC50 (SW480): 4.60
Activity (T98G [33]): Active
Activity (T98G [34]): 9.58%

Activity [14]: Active
Compound: CC(C)=CCC[C@]1(C)C=Cc2c(c(C)cc3c4ccccc4n(C)c23)O1
Activity (PANC-1 [3]): inactive
Activity (PANC-1 [5]): inactive
Activity (T98G [6]): inactive
Activity (PANC-1 [10]): inactive
Activity (T98G [11]): inactive
Activity (T98G [16]): inactive
Activity (T98G [19]): inactive
growth inhibition (GI) (A549 [35]): Active
growth inhibition (GI) (K562 [36]): Active
Activity (T98G [20]): inactive
Activity (PANC-1 [21]): inactive
Activity (PANC-1 [23]): inactive
growth inhibition (GI) (T98G [37]): Active
Activity (PANC-1 [26]): inactive
Activity (T98G [30]): inactive
Activity (T98G [33]): inactive
growth inhibition (GI) (HCT-116 [38]): Active
growth inhibition (GI) (PANC-1 [39]): Active
